Data taken from ChEMBL document CHEMBL1149435, “Inactivation of S-adenosyl-L-homocysteine hydrolase by 6'-cyano-5',6'-didehydro-6'-deoxyhomoadenosine and 6'-chloro-6'-cyano-5',6'-didehydro-6'-deoxyhomoadenosine. Antiviral and cytotoxic effects” (J Med Chem, 2006).
Converted amounts (≈) assume the structure as drawn.

Columns and labels:
Human alphaherpesvirus 3 [1] = experiment: Antiviral activity against TK- VZV 07/10 in human embryonic lung cells; format: functional, organism-based; conditions: Human alphaherpesvirus 3, 07/10, lung
Human alphaherpesvirus 3 [2] = experiment: Antiviral activity against TK+ VZV OKA in human embryonic lung cells; format: functional, organism-based; conditions: Human alphaherpesvirus 3, OKA
Adenosylhomocysteinase = Adenosylhomocysteinase (Homo sapiens, UniProt P23526); experiment: Inhibitory activity against AdoHcy Hydrolase
Adenosylhomocysteinase, sequence (P23526 whole entry): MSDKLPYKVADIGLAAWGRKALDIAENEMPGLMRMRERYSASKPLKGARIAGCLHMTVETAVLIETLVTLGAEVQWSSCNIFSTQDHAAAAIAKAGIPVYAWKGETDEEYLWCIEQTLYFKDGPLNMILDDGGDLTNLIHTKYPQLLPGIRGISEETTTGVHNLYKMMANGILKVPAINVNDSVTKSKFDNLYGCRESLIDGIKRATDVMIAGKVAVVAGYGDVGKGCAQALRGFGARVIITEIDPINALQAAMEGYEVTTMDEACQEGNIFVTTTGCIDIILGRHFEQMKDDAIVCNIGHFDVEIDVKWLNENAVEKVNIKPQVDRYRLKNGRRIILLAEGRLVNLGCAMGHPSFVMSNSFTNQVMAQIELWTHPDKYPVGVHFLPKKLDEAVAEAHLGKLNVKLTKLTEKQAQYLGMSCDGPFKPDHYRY
Outline: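 Purified recombinant placental AdoHcy hydrolase was preincubated with inhibitor at several concentrations in assay buffer at 37 °C. Remaining activity was measured in the synthetic direction. Ki and kinact came from the Kitz–Wilson method. […] Irreversibility was checked by 24 h dialysis.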

Cytomegalovirus [3] = experiment: Antiviral activity against Cytomegalovirus AD169 in human embryonic lung cells; format: functional, organism-based; conditions: Human betaherpesvirus 5, AD169, lung
Outline: (§1)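 Human embryonic lung cell cultures were infected with cytomegalovirus, and the effect on viral plaque formation was scored. EC50 is the concentration, in µg/mL, that reduced virus plaque formation by 50%.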

HEL [4] = experiment: Cytotoxicity against HEL cells; format: functional; conditions: Homo sapiens
Outline: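 Cytotoxicity was measured in human embryonic lung cells as inhibition of cell growth. CC50 is the concentration, in µg/mL, that reduced cell growth by 50%.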

HEL [5] = experiment: Cytotoxicity as determined by alteration in the cell morphology of HEL cells; format: functional; conditions: Homo sapiens
Outline: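 Human embryonic lung cells were examined by microscope for changes in morphology. MCC is the minimum concentration, in µg/mL, that caused a microscopically detectable alteration of cell morphology.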

Cytomegalovirus [6] = experiment: Antiviral activity against Cytomegalovirus Davis in human embryonic lung cells; format: functional, organism-based; conditions: Human betaherpesvirus 5, Davis; outline: as §1

For `N#C/C(Cl)=C\[C@H]1O[C@@H](n2cnc3c(N)ncnc32)[C@H](O)[C@@H]1O`, the EC50 (Human alphaherpesvirus 3 [1]) was 17 µg/mL (≈ 52.7 µM), the EC50 (Human alphaherpesvirus 3 [2]) was 11 µg/mL (≈ 34.1 µM) and the Ki (Adenosylhomocysteinase) was 17 µM. For the same molecule, the EC50 (Cytomegalovirus [3]) was over 20 µg/mL, the CC50 (HEL [4]) was 1.2 µg/mL (≈ 3.72 µM) and the MCC (HEL [5]) was 100 µg/mL. The EC50 (Cytomegalovirus [6]) was over 20 µg/mL.

`Nc1ccn(C[C@@H](CO)OCP(=O)(O)O)c(=O)n1.O.O` [CIDOFOVIR] gave an EC50 (Cytomegalovirus [3]) of 0.49 µg/mL, a CC50 (HEL [4]) of 23 µg/mL and an MCC (HEL [5]) of at least 400 µg/mL. It also gave an EC50 (Cytomegalovirus [6]) of 0.64 µg/mL.

`O=c1[nH]c(=O)n([C@H]2C[C@H](O)[C@@H](CO)O2)cc1/C=C/Br` [BRIVUDINE] showed an EC50 (Human alphaherpesvirus 3 [1]) of 149 µg/mL (≈ 447 µM), an EC50 (Human alphaherpesvirus 3 [2]) of 0.0051 µg/mL (≈ 0.0153 µM) and a CC50 (HEL [4]) of over 200 µg/mL. For the same molecule, the MCC (HEL [5]) was over 400 µg/mL.

`Nc1nc2c(ncn2COCCO)c(=O)[nH]1` [ACYCLOVIR] was tested, and the CC50 (HEL [4]) was 118 µg/mL (≈ 524 µM) and the MCC (HEL [5]) was over 400 µg/mL.

With `Nc1nc2c(ncn2COC(CO)CO)c(=O)[nH]1` [GANCICLOVIR] the EC50 (Cytomegalovirus [3]) was 3.2 µg/mL (≈ 12.5 µM), the CC50 (HEL [4]) was 34 µg/mL (≈ 133 µM) and the MCC (HEL [5]) was at least 400 µg/mL. For the same molecule, the EC50 (Cytomegalovirus [6]) was 3.2 µg/mL (≈ 12.5 µM).

In the case of `N#C/C=C\[C@H]1O[C@@H](n2cnc3c(N)ncnc32)[C@H](O)[C@@H]1O`, the EC50 (Human alphaherpesvirus 3 [1]) is reported as over 20 µg/mL, the EC50 (Human alphaherpesvirus 3 [2]) is reported as over 20 µg/mL and the EC50 (Cytomegalovirus [3]) is reported as over 20 µg/mL. It also gave a CC50 (HEL [4]) of over 20 µg/mL, an MCC (HEL [5]) of 100 µg/mL and an EC50 (Cytomegalovirus [6]) of over 20 µg/mL.

With `N#C/C=C/[C@H]1O[C@@H](n2cnc3c(N)ncnc32)[C@H](O)[C@@H]1O` the EC50 (Human alphaherpesvirus 3 [1]) was over 20 µg/mL, the EC50 (Human alphaherpesvirus 3 [2]) was over 20 µg/mL and the EC50 (Cytomegalovirus [3]) was over 20 µg/mL. For the same molecule, the CC50 (HEL [4]) was 11 µg/mL (≈ 38.2 µM), the MCC (HEL [5]) was at least 20 µg/mL and the EC50 (Cytomegalovirus [6]) was over 20 µg/mL.
